Reference: ChEMBL document CHEMBL5058577, “EUbOPEN Chemogenomics Library 2 (Multiplex)” (2022)

Tested on: HEK-293T
Experiment: Multiplex assay against HEK293T
Format: toxicity, cell-based
Details: human
In short: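 Phenotypes for tubulin, mitochondrial mass and membrane permeability are expressed as per cents of healthy-nucleus cells. Cells were stained live at seeding with Hoechst33342, BioTracker Green Microtubule Cytoskeleton Dye, MitoTracker Red and Annexin V Alexa Fluor 680, then imaged after compound addition on a CQ1 microscope at 37°C and 5% CO2. Machine-learning gating in CellPathfinder separated Hoechst high-intensity objects from normal cells, divided normal cells by nuclear state (healthy, pyknosed, fragmented) and divided pyknosed cells into mitotic or apoptotic.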

[1] = 12 h, 1 µM, compound concentration 1 uM, replicate 1
[2] = 12 h, 1 µM, compound concentration 1 uM, replicate 2
[3] = 12 h, 10 µM, compound concentration 10 uM, replicate 1
[4] = 12 h, 10 µM, compound concentration 10 uM, replicate 2
[5] = 24 h, 1 µM, compound concentration 1 uM, replicate 1
[6] = 24 h, 1 µM, compound concentration 1 uM, replicate 2
[7] = 24 h, 10 µM, compound concentration 10 uM, replicate 1
[8] = 24 h, 10 µM, compound concentration 10 uM, replicate 2
[9] = 48 h, 1 µM, compound concentration 1 uM, replicate 1
[10] = 48 h, 1 µM, compound concentration 1 uM, replicate 2
[11] = 48 h, 10 µM, compound concentration 10 uM, replicate 1
[12] = 48 h, 10 µM, compound concentration 10 uM, replicate 2

Compound: O=C(O)CCC/C=C\CC1C(O)CC(O)C1/C=C/C(O)COc1cccc(Cl)c1 (stereo not drawn) [CLOPROSTENOL]
- Population Apoptotic (%) [1]: 31%
- Population Fragmented Nuclei (%) [1]: 7%
- Population Healthy Nuclei (%) [1]: 81%
- Population Hoechst High Intensity Objects (%) [1]: 9%
- Population Membrane Permeable-Phenotype (%) [1]: 0%
- Population Mitochondria Different-Phenotype (%) [1]: 44%
- Population Mitotic Cells (%) [1]: 68%
- Population Normal (%) [1]: 90%
- Population Pyknosed Nuclei (%) [1]: 10%
- Population Tubulin-Different-Phenotype (%) [1]: 35%
- Total Cell Count [1]: 458
- Population Apoptotic (%) [2]: 40%
- Population Fragmented Nuclei (%) [2]: 6%
- Population Healthy Nuclei (%) [2]: 80%
- Population Hoechst High Intensity Objects (%) [2]: 7%
- Population Mitochondria Different-Phenotype (%) [2]: 56%
- Population Mitotic Cells (%) [2]: 59%
- Population Normal (%) [2]: 92%
- Population Pyknosed Nuclei (%) [2]: 13%
- Population Tubulin-Different-Phenotype (%) [2]: 23%
- Total Cell Count [2]: 341
- Population Apoptotic (%) [3]: 45%
- Population Fragmented Nuclei (%) [3]: 7%
- Population Healthy Nuclei (%) [3]: 77%
- Population Hoechst High Intensity Objects (%) [3]: 6%
- Population Membrane Permeable-Phenotype (%) [3]: 0%
- Population Mitochondria Different-Phenotype (%) [3]: 63%
- Population Mitotic Cells (%) [3]: 54%
- Population Normal (%) [3]: 93%
- Population Pyknosed Nuclei (%) [3]: 14%
- Population Tubulin-Different-Phenotype (%) [3]: 41%
- Total Cell Count [3]: 395
- Population Apoptotic (%) [4]: 51%
- Population Fragmented Nuclei (%) [4]: 8%
- Population Hoechst High Intensity Objects (%) [4]: 13%
- Population Mitochondria Different-Phenotype (%) [4]: 68%
- Population Mitotic Cells (%) [4]: 48%
- Population Normal (%) [4]: 86%
- Population Tubulin-Different-Phenotype (%) [4]: 37%
- Total Cell Count [4]: 357
- Population Apoptotic (%) [5]: 22%
- Population Fragmented Nuclei (%) [5]: 11%
- Population Healthy Nuclei (%) [5]: 76%
- Population Hoechst High Intensity Objects (%) [5]: 7%
- Population Membrane Permeable-Phenotype (%) [5]: 1%
- Population Mitochondria Different-Phenotype (%) [5]: 25%
- Population Mitotic Cells (%) [5]: 77%
- Population Normal (%) [5]: 92%
- Population Pyknosed Nuclei (%) [5]: 11%
- Population Tubulin-Different-Phenotype (%) [5]: 28%
- Total Cell Count [5]: 612
- Population Apoptotic (%) [6]: 34%
- Population Fragmented Nuclei (%) [6]: 7%
- Population Healthy Nuclei (%) [6]: 83%
- Population Hoechst High Intensity Objects (%) [6]: 5%
- Population Membrane Permeable-Phenotype (%) [6]: 0%
- Population Mitochondria Different-Phenotype (%) [6]: 37%
- Population Mitotic Cells (%) [6]: 65%
- Population Normal (%) [6]: 94%
- Population Pyknosed Nuclei (%) [6]: 9%
- Population Tubulin-Different-Phenotype (%) [6]: 16%
- Total Cell Count [6]: 477
- Population Apoptotic (%) [7]: 46%
- Population Fragmented Nuclei (%) [7]: 10%
- Population Healthy Nuclei (%) [7]: 78%
- Population Hoechst High Intensity Objects (%) [7]: 7%
- Population Membrane Permeable-Phenotype (%) [7]: 0%
- Population Mitochondria Different-Phenotype (%) [7]: 46%
- Population Mitotic Cells (%) [7]: 54%
- Population Normal (%) [7]: 92%
- Population Pyknosed Nuclei (%) [7]: 10%
- Population Tubulin-Different-Phenotype (%) [7]: 35%
- Total Cell Count [7]: 490
- Population Fragmented Nuclei (%) [8]: 12%
- Population Hoechst High Intensity Objects (%) [8]: 11%
- Population Mitochondria Different-Phenotype (%) [8]: 55%
- Population Mitotic Cells (%) [8]: 53%
- Population Normal (%) [8]: 88%
- Population Pyknosed Nuclei (%) [8]: 9%
- Population Tubulin-Different-Phenotype (%) [8]: 31%
- Total Cell Count [8]: 483
- Population Apoptotic (%) [9]: 20%
- Population Fragmented Nuclei (%) [9]: 15%
- Population Healthy Nuclei (%) [9]: 77%
- Population Hoechst High Intensity Objects (%) [9]: 4%
- Population Membrane Permeable-Phenotype (%) [9]: 1%
- Population Mitochondria Different-Phenotype (%) [9]: 15%
- Population Mitotic Cells (%) [9]: 79%
- Population Normal (%) [9]: 95%
- Population Pyknosed Nuclei (%) [9]: 6%
- Population Tubulin-Different-Phenotype (%) [9]: 15%
- Total Cell Count [9]: 956
- Population Apoptotic (%) [10]: 28%
- Population Fragmented Nuclei (%) [10]: 13%
- Population Healthy Nuclei (%) [10]: 81%
- Population Hoechst High Intensity Objects (%) [10]: 5%
- Population Mitochondria Different-Phenotype (%) [10]: 20%
- Population Mitotic Cells (%) [10]: 71%
- Population Normal (%) [10]: 94%
- Population Pyknosed Nuclei (%) [10]: 5%
- Population Tubulin-Different-Phenotype (%) [10]: 11%
- Total Cell Count [10]: 703
- Population Apoptotic (%) [11]: 33%
- Population Fragmented Nuclei (%) [11]: 16%
- Population Healthy Nuclei (%) [11]: 76%
- Population Hoechst High Intensity Objects (%) [11]: 7%
- Population Membrane Permeable-Phenotype (%) [11]: 0%
- Population Mitochondria Different-Phenotype (%) [11]: 32%
- Population Mitotic Cells (%) [11]: 66%
- Population Normal (%) [11]: 92%
- Population Pyknosed Nuclei (%) [11]: 6%
- Population Tubulin-Different-Phenotype (%) [11]: 18%
- Total Cell Count [11]: 659
- Population Apoptotic (%) [12]: 25%
- Population Fragmented Nuclei (%) [12]: 18%
- Population Healthy Nuclei (%) [12]: 75%
- Population Hoechst High Intensity Objects (%) [12]: 6%
- Population Membrane Permeable-Phenotype (%) [12]: 1%
- Population Mitochondria Different-Phenotype (%) [12]: 25%
- Population Mitotic Cells (%) [12]: 74%
- Population Normal (%) [12]: 93%
- Population Pyknosed Nuclei (%) [12]: 5%
- Total Cell Count [12]: 731
